Measured values pooled from the literature.
Lines come from different studies, so protocols differ.
Cell line: CCRF-CEM
Read-out: cell growth or viability

| Structure (SMILES) | assay | conditions | IC50 |
| --- | --- | --- | --- |
| O=C(CN1C(=O)SC(=Cc2ccccc2)C1=O)Nc1nc2c(Cl)cccc2s1 | MTT | 48 h | 35200 nM |
| COc1ccc(OC)c(CCc2cc(C#N)c(N)s2)c1 | – | 48 h | 35 nM |
| COc1ccccc1C(=O)c1cc2c(-c3ccccc3)c(O)ccc2o1 | – | 72 h | 19000 nM |
| COC(=O)c1cc(CCc2ccccc2OC)sc1N | – | 48 h | 1200 nM |
| COc1cc(OC)cc(C(=O)c2cc3c(-c4ccccc4)c(O)ccc3o2)c1 | – | 72 h | 9600 nM |
| CCOC(=O)c1cc(CCc2ccccc2OC)sc1N | – | 48 h | 20000 nM |
| COc1ccccc1C(=O)c1cc2c(-c3ccccc3)c(OC)ccc2o1 | – | 72 h | > 50000 nM |
| O=C(CN1C(=O)SC(=Cc2ccccc2)C1=O)Nc1ccc(F)cc1F | MTT | 48 h | 32300 nM |
| COC(=O)c1cc(CCc2cc(OC)ccc2OC)sc1N | – | 48 h | 1400 nM |
| CCc1ccc(CCOc2ccc(CC3SC(=O)NC3=O)cc2)nc1 (centres unmarked) | MTT | 48 h | 17900 nM |
| CCOC(=O)c1cc(CCc2ccc(OC)cc2)sc1N | – | 48 h | 1900 nM |
| COc1cccc2c1C(=O)c1c(O)c3c(c(O)c1C2=O)C[C@@](O)(C(=O)CO)C[C@@H]3O[C@H]1C[C@H](N)[C@H](O)[C@H](C)O1 | resazurin | 72 h | 10 nM |
| O=C1C(=Cc2ccccc2)CN(C(=O)CCCC(=O)N2CC(=Cc3ccccc3)C(=O)C(=Cc3ccccc3)C2)CC1=Cc1ccccc1 | – | 72 h | 2030 nM |
| O=C(CN1C(=O)SC(=Cc2ccc(F)cc2)C1=O)Nc1ccc(Cl)cc1C(F)(F)F | MTT | 48 h | 38000 nM |
| O=C1C(=Cc2ccccc2)CN(C(=O)CCC(=O)N2CC(=Cc3ccccc3)C(=O)C(=Cc3ccccc3)C2)CC1=Cc1ccccc1 | – | 72 h | 1210 nM |
| COc1ccc(/C=C\c2cc(OC)c(OC)c(OC)c2)cc1O | – | 72 h | 1.8 nM |
| O=C1C(=Cc2ccccc2)CN(C(=O)C(=O)N2CC(=Cc3ccccc3)C(=O)C(=Cc3ccccc3)C2)CC1=Cc1ccccc1 | – | 72 h | 750 nM |
| COc1ccc(C(=O)c2cc3c(-c4ccccc4)c(O)ccc3o2)cc1 | – | 72 h | 880 nM |
| O=C(CN1C(=O)SC(=Cc2ccc(F)cc2)C1=O)Nc1cccc(C(F)(F)F)c1 | MTT | 48 h | 30100 nM |
| O=C1C(=Cc2ccccc2)CN(C(=O)C=CC(=O)N2CC(=Cc3ccccc3)C(=O)C(=Cc3ccccc3)C2)CC1=Cc1ccccc1 | – | 72 h | 7750 nM |
| CC[C@]1(O)C[C@H]2CN(CCc3c([nH]c4ccccc34)[C@@](C(=O)OC)(c3cc4c(cc3OC)N(C=O)[C@H]3[C@@](O)(C(=O)OC)[C@H](OC(C)=O)[C@]5(CC)C=CCN6CC[C@]43[C@@H]65)C2)C1 | fluorescence | 72 h | 10.4 nM |
| COC(=O)c1c(N)sc(CCc2cc(OC)ccc2OC)c1C | – | 48 h | 30000 nM |
| O=C1NC(=NCc2cccs2)S/C1=C\c1ccc2ncccc2c1 | – | – | 2500 nM |
